According to ChEMBL document CHEMBL3797186, “Single Residue Substitutions That Confer Voltage-Gated Sodium Ion Channel Subtype Selectivity in the NaV1.7 Inhibitory Peptide GpTx-1” (J Med Chem, 2016):
pIC50: −log10 of the molar value. Positions of bridges follow the written chain, without caps; N, C: chain ends. Residues, ends and D or L forms follow the SMILES beside them.

Experiments:
[1] = target: Sodium channel protein type 5 subunit alpha (Homo sapiens, UniProt Q14524); test: Inhibition of human Nav1.5 expressed in HEK293 cells assessed as inward peak current by ion-works quattro patch clamp electrophysiology method; format: cell-based
Method in brief: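 Stable HEK293 line expressing human NaV1.5, recorded by population patch clamp on the IonWorks Quattro.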

[2] = target: Sodium channel protein type 9 subunit alpha (Homo sapiens, UniProt Q15858); test: Inhibition of human Nav1.7 expressed in HEK293 cells assessed as inward peak current by ion-works quattro patch clamp electrophysiology method; format: cell-based
Sequence of Sodium channel protein type 9 subunit alpha (Q15858 whole entry): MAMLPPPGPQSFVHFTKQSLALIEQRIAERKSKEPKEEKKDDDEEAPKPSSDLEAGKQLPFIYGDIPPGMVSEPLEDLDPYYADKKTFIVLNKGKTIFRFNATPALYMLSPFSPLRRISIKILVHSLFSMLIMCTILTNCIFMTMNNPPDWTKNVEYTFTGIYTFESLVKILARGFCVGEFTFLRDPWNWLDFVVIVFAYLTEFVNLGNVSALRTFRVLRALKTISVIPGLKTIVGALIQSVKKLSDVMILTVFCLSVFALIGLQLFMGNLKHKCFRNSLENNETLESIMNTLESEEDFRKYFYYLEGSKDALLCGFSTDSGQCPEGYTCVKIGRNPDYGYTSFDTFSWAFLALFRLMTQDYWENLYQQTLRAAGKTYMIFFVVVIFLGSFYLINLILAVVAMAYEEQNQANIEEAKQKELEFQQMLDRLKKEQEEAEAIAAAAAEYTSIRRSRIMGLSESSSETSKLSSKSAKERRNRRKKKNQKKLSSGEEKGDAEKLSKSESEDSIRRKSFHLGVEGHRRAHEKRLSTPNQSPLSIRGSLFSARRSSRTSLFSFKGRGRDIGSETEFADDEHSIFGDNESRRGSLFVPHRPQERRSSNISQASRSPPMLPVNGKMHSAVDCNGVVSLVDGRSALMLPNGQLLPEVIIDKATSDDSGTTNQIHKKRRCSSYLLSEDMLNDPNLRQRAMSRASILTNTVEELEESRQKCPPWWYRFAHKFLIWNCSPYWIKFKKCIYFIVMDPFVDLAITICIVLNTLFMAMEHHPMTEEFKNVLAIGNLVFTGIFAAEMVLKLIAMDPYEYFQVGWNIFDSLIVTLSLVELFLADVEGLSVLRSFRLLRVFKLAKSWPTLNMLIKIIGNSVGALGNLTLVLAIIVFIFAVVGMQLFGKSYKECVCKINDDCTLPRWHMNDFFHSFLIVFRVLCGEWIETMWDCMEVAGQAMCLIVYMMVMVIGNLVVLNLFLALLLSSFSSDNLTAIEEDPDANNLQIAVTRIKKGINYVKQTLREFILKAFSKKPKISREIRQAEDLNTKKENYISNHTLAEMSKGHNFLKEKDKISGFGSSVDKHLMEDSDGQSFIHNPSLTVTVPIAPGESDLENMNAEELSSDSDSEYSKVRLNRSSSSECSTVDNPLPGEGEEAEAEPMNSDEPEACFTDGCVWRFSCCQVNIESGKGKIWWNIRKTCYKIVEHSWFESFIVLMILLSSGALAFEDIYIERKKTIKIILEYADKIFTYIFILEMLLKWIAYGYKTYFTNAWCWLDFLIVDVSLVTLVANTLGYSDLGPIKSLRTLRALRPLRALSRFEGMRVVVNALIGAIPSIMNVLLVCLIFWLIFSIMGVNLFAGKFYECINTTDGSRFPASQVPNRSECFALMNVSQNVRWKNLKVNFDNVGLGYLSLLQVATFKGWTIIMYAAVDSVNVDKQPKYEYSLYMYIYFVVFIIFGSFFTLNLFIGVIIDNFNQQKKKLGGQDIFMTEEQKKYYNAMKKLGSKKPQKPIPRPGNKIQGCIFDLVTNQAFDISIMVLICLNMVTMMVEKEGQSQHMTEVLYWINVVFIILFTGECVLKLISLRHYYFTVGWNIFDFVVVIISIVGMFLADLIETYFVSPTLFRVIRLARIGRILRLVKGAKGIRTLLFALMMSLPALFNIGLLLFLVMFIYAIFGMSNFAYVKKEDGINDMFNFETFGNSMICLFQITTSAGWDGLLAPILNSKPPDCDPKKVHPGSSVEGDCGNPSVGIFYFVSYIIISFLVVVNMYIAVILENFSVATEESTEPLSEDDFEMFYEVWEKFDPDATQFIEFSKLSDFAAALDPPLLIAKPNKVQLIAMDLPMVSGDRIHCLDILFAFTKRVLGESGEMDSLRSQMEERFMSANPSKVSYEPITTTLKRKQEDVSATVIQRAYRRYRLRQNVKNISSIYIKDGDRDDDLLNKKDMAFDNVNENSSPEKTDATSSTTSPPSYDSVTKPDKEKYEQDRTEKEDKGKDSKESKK

Sequence of Sodium channel protein type 5 subunit alpha (Q14524 whole entry): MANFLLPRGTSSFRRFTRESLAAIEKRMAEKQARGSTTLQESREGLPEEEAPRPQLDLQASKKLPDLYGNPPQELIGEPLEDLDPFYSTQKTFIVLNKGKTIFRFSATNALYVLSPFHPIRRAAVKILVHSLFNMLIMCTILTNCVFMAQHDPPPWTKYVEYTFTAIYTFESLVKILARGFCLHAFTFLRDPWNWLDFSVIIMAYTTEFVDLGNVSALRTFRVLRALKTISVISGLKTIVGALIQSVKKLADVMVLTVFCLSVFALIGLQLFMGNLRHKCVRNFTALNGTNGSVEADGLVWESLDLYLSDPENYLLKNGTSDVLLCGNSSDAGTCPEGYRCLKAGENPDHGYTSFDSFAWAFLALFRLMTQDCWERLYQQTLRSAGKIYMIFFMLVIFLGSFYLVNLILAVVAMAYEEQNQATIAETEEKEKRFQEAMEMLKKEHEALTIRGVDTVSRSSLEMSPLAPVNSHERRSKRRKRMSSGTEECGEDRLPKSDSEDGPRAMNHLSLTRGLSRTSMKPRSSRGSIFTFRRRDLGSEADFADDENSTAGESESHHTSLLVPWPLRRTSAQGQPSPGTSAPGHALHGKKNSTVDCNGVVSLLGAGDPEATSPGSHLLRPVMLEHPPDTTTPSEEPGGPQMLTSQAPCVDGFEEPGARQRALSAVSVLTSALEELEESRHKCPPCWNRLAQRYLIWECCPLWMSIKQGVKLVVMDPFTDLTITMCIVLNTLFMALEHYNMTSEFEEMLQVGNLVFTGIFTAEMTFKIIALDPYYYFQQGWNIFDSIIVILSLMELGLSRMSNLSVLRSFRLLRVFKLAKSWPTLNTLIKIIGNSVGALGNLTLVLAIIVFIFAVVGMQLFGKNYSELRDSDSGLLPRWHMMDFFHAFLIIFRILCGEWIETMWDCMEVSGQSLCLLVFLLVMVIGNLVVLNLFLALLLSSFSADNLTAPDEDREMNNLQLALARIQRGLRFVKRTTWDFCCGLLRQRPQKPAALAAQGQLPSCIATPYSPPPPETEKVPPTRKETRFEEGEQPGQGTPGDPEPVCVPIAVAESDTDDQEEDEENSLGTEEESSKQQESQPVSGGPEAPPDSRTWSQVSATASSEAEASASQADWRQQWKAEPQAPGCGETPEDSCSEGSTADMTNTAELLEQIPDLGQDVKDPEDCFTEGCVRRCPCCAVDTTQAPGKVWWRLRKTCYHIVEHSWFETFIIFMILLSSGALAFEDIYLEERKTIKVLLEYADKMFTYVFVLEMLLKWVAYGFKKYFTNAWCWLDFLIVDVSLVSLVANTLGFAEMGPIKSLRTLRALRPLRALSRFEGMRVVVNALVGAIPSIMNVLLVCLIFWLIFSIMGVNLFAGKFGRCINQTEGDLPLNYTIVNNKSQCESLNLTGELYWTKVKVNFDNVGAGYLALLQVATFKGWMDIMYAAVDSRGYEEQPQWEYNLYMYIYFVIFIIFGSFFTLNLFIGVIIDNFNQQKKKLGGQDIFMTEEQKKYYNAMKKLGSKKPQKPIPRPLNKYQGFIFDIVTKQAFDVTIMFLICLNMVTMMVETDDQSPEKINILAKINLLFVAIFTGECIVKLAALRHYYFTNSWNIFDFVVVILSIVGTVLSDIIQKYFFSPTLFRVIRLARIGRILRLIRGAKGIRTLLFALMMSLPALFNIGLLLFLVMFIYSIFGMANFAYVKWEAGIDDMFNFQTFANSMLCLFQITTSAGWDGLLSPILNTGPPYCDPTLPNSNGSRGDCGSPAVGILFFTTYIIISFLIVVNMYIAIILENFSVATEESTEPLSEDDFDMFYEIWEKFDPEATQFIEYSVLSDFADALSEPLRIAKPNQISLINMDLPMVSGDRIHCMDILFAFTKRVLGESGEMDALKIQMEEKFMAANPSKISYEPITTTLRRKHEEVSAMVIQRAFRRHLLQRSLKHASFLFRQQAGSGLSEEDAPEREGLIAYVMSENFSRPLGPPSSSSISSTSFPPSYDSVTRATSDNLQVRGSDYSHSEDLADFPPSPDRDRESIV

Question: Which results are given for `CC[C@H](C)[C@@H]1NC(=O)[C@@H]2CSSC[C@@H]3NC(=O)[C@H](C(C)C)NC(=O)[C@H](CC(C)C)NC(=O)[C@H](CC(N)=O)NC(=O)[C@@H]4CCCN4C(=O)[C@H](CCCNC(=N)N)NC(=O)[C@H](CSSC[C@H](NC(=O)[C@@H](N)CC(=O)O)C(=O)N[C@@H](CC(C)C)C(=O)NCC(=O)N[C@@H](Cc4ccccc4)C(=O)N[C@@H](CCSC)C(=O)N[C@@H](CCCNC(=N)N)C(=O)N[C@@H](CCCCN)C(=O)N2)NC(=O)[C@H](CSSC[C@@H](C(=O)N[C@@H](CCCCN)C(=O)N[C@@H](Cc2ccc(O)cc2)C(=O)N[C@H](C(=O)N[C@@H](Cc2ccccc2)C(N)=O)C(C)C)NC(=O)[C@H](Cc2c[nH]c4ccccc24)NC(=O)[C@H](CCCCN)NC(=O)[C@H](Cc2cnc[nH]2)NC(=O)[C@H](Cc2c[nH]c4ccccc24)NC(=O)[C@H](CCCNC(=N)N)NC(=O)[C@H](CO)NC3=O)NC(=O)[C@H](CCCCN)NC(=O)[C@H](CC(=O)O)NC(=O)[C@H](CC(N)=O)NC(=O)[C@H](CC(=O)O)NC(=O)[C@@H]2CCCN2C1=O` (H-DCLGFMRKCIPDNDKCCRPNLVCSRWHKWCKYVF-NH2; disulfide 2-17, 9-23, 16-30)?
Answer: pIC50 [1]: 5.44; pIC50 [2]: 7.30

Question: How did the pIC50 [1] turn out when `CC[C@H](C)[C@@H]1NC(=O)[C@@H]2CSSC[C@@H]3NC(=O)[C@H](C(C)C)NC(=O)[C@H](CC(C)C)NC(=O)[C@H](CC(N)=O)NC(=O)[C@@H]4CCCN4C(=O)[C@H](CCCNC(=N)N)NC(=O)[C@H](CSSC[C@H](NC(=O)[C@@H](N)CC(=O)O)C(=O)N[C@@H](CC(C)C)C(=O)NCC(=O)N[C@@H](Cc4ccccc4)C(=O)N[C@@H](CCSC)C(=O)N[C@@H](CCCNC(=N)N)C(=O)N[C@@H](CCCCN)C(=O)N2)NC(=O)[C@H](CSSC[C@@H](C(=O)N[C@@H](CCCCN)C(=O)N[C@@H](CCC(=O)O)C(=O)N[C@H](C(=O)N[C@@H](Cc2ccccc2)C(N)=O)C(C)C)NC(=O)[C@H](Cc2c[nH]c4ccccc24)NC(=O)[C@H](CCCCN)NC(=O)[C@H](Cc2cnc[nH]2)NC(=O)[C@H]([C@@H](C)O)NC(=O)[C@H](CCCNC(=N)N)NC(=O)[C@H](CO)NC3=O)NC(=O)[C@H](CCCCN)NC(=O)[C@H](CC(=O)O)NC(=O)[C@H](CC(N)=O)NC(=O)[C@H](CC(=O)O)NC(=O)[C@@H]2CCCN2C1=O` (H-DCLGFMRKCIPDNDKCCRPNLVCSRTHKWCKEVF-NH2; disulfide 2-17, 9-23, 16-30) was run?
Answer: Its pIC50 is less than 5.30.

Question: And the pIC50 [2]?
Answer: The pIC50 was less than 5.30.

Question: `CC[C@H](C)[C@@H]1NC(=O)[C@@H]2CSSC[C@@H]3NC(=O)[C@H](C(C)C)NC(=O)[C@H](CC(C)C)NC(=O)[C@H](CC(N)=O)NC(=O)[C@@H]4CCCN4C(=O)[C@H](CCCNC(=N)N)NC(=O)[C@H](CSSC[C@H](NC(=O)[C@@H](N)CCC(=O)O)C(=O)N[C@@H](CC(C)C)C(=O)NCC(=O)N[C@@H](Cc4ccccc4)C(=O)N[C@@H](CCSC)C(=O)N[C@@H](CCCNC(=N)N)C(=O)N[C@@H](CCCCN)C(=O)N2)NC(=O)[C@H](CSSC[C@@H](C(=O)N[C@@H](CCCCN)C(=O)N[C@@H](Cc2ccc(O)cc2)C(=O)N[C@H](C(=O)N[C@@H](Cc2ccccc2)C(N)=O)C(C)C)NC(=O)[C@H](Cc2c[nH]c4ccccc24)NC(=O)[C@H](CCCCN)NC(=O)[C@H](Cc2cnc[nH]2)NC(=O)[C@H]([C@@H](C)O)NC(=O)[C@H](CCCNC(=N)N)NC(=O)[C@H](CO)NC3=O)NC(=O)[C@H](CCCCN)NC(=O)[C@H](CC(=O)O)NC(=O)[C@H](CC(N)=O)NC(=O)[C@H](CC(=O)O)NC(=O)[C@@H]2CCCN2C1=O` (H-ECLGFMRKCIPDNDKCCRPNLVCSRTHKWCKYVF-NH2; disulfide 2-17, 9-23, 16-30) was tested. Which pIC50 [1] did it give?
Answer: Its pIC50 is less than 5.30.

Question: How did the pIC50 [1] turn out when `CC[C@H](C)[C@@H]1NC(=O)[C@@H]2CSSC[C@@H]3NC(=O)[C@H](C(C)C)NC(=O)[C@H](CC(C)C)NC(=O)[C@H](CC(N)=O)NC(=O)[C@@H]4CCCN4C(=O)[C@H](CCCNC(=N)N)NC(=O)[C@H](CSSC[C@H](NC(=O)[C@@H](N)CC(=O)O)C(=O)N[C@@H](CC(C)C)C(=O)N[C@@H](CCC(=O)O)C(=O)N[C@@H](Cc4ccccc4)C(=O)N[C@@H](CCSC)C(=O)N[C@@H](CCCNC(=N)N)C(=O)N[C@@H](CCCCN)C(=O)N2)NC(=O)[C@H](CSSC[C@@H](C(=O)N[C@@H](CCCCN)C(=O)N[C@@H](Cc2ccc(O)cc2)C(=O)N[C@H](C(=O)N[C@@H](Cc2ccccc2)C(N)=O)C(C)C)NC(=O)[C@H](Cc2c[nH]c4ccccc24)NC(=O)[C@H](CCCCN)NC(=O)[C@H](Cc2cnc[nH]2)NC(=O)[C@H]([C@@H](C)O)NC(=O)[C@H](CCCNC(=N)N)NC(=O)[C@H](CO)NC3=O)NC(=O)[C@H](CCCCN)NC(=O)[C@H](CC(=O)O)NC(=O)[C@H](CC(N)=O)NC(=O)[C@H](CC(=O)O)NC(=O)[C@@H]2CCCN2C1=O` (H-DCLEFMRKCIPDNDKCCRPNLVCSRTHKWCKYVF-NH2; disulfide 2-17, 9-23, 16-30) was run?
Answer: Its pIC50 is less than 5.30.

Question: With `CC[C@H](C)[C@@H]1NC(=O)[C@@H]2CSSC[C@@H]3NC(=O)[C@H](C(C)C)NC(=O)[C@H](CC(C)C)NC(=O)[C@H](CC(N)=O)NC(=O)[C@@H]4CCCN4C(=O)[C@H](CCCNC(=N)N)NC(=O)[C@H](CSSC[C@H](NC(=O)[C@@H](N)CC(=O)O)C(=O)N[C@@H](CC(C)C)C(=O)NCC(=O)N[C@@H](Cc4ccccc4)C(=O)N[C@@H](CCSC)C(=O)N[C@@H](CCCNC(=N)N)C(=O)N[C@@H](CCC(=O)O)C(=O)N2)NC(=O)[C@H](CSSC[C@@H](C(=O)N[C@@H](CCCCN)C(=O)N[C@@H](Cc2ccc(O)cc2)C(=O)N[C@H](C(=O)N[C@@H](Cc2ccccc2)C(N)=O)C(C)C)NC(=O)[C@H](Cc2c[nH]c4ccccc24)NC(=O)[C@H](CCCCN)NC(=O)[C@H](Cc2cnc[nH]2)NC(=O)[C@H]([C@@H](C)O)NC(=O)[C@H](CCCNC(=N)N)NC(=O)[C@H](CO)NC3=O)NC(=O)[C@H](CCCCN)NC(=O)[C@H](CC(=O)O)NC(=O)[C@H](CC(N)=O)NC(=O)[C@H](CC(=O)O)NC(=O)[C@@H]2CCCN2C1=O` (H-DCLGFMRECIPDNDKCCRPNLVCSRTHKWCKYVF-NH2; disulfide 2-17, 9-23, 16-30) as the compound, how does the pIC50 [1] read?
Answer: The pIC50 was less than 5.30.

Question: How did the pIC50 [1] turn out when `CC[C@H](C)[C@@H]1NC(=O)[C@@H]2CSSC[C@@H]3NC(=O)[C@H](CCCNC(=N)N)NC(=O)[C@H](CC(C)C)NC(=O)[C@H](CC(N)=O)NC(=O)[C@@H]4CCCN4C(=O)[C@H](CCCNC(=N)N)NC(=O)[C@H](CSSC[C@H](NC(=O)[C@@H](N)CC(=O)O)C(=O)N[C@@H](CC(C)C)C(=O)NCC(=O)N[C@@H](Cc4ccccc4)C(=O)N[C@@H](CCSC)C(=O)N[C@@H](CCCNC(=N)N)C(=O)N[C@@H](CCCCN)C(=O)N2)NC(=O)[C@H](CSSC[C@@H](C(=O)N[C@@H](CCCCN)C(=O)N[C@@H](Cc2ccc(O)cc2)C(=O)N[C@H](C(=O)N[C@@H](Cc2ccccc2)C(N)=O)C(C)C)NC(=O)[C@H](Cc2c[nH]c4ccccc24)NC(=O)[C@H](CCCCN)NC(=O)[C@H](Cc2cnc[nH]2)NC(=O)[C@H]([C@@H](C)O)NC(=O)[C@H](CCCNC(=N)N)NC(=O)[C@H](CO)NC3=O)NC(=O)[C@H](CCCCN)NC(=O)[C@H](CC(=O)O)NC(=O)[C@H](CC(N)=O)NC(=O)[C@H](CC(=O)O)NC(=O)[C@@H]2CCCN2C1=O` (H-DCLGFMRKCIPDNDKCCRPNLRCSRTHKWCKYVF-NH2; disulfide 2-17, 9-23, 16-30) was run?
Answer: Its pIC50 is less than 5.30.
